Measured values from ChEMBL document CHEMBL1133761, “Structure-activity relationships of (E)-5-(2-bromovinyl)uracil and related pyrimidine nucleosides as antiviral agents for herpes viruses” (J Med Chem, 2000).
pEC50: −log10 of the molar value.

How the values were obtained:
[1] = Effective concentration to show 50% of activity was measured on herpes simplex virus-1 KOS strain cell culture.; assay type: functional, Human alphaherpesvirus 1
Outline: (§1)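 Plaque reduction assay in Vero cells kept in RPMI 1640 with 10% FBS. HSV-1 was KOS strain and HSV-2 was strain 333. EC50 is based on the reduction in plaques.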

[2] = system: Human alphaherpesvirus 3; experiment: Effective concentration to show 50% of activity was measured on varicella zoster virus(VZV) cell culture; assay type: functional, organism-based
[3] = Effective concentration to show 50% of activity was measured on herpes simplex virus-2 333 strain cell culture.; assay type: functional, Human alphaherpesvirus 2; outline: as §1
[4] = system: CCRF-CEM; experiment: Dose that inhibited 50% cell growth of human T-lymphoid CEM cells compared with untreated control; assay type: functional
Outline: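 CEM cells in log-phase growth were exposed to serial drug dilutions and kept for three generations, then counted by Coulter counter. ID50 is the dose giving 50% growth inhibition versus untreated control.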

[5] = system: CCRF-CEM; experiment: The mitochondrial toxicity was measured on human T-lymphoid CEM cells.; assay type: functional
Outline: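 Human T-lymphoid CEM cells were incubated with drug at various concentrations, with medium and drug renewed on days 4 and 6, and harvested on day 8. DNA was extracted in TE (25 mM Tris pH 8.0, 1 mM EDTA), treated with RNase A and proteinase K, slot-blotted and probed with an mtDNA-specific probe.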

[6] = system: Human gammaherpesvirus 4; experiment: Effective concentration to show 50% of activity was measured on Epstein Barr virus(EBV) cell culture; assay type: functional, organism-based
Outline: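 EBV-producing H-1 cells were kept in RPMI 1640 with 10% FBS. Inhibition of viral growth was read as reduced viral DNA synthesis and expressed as EC50.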

[7] = system: Human alphaherpesvirus 3; experiment: The effective concentration to show 50% of activity was measured on varicella zoster virus(VZV) cell culture; assay type: functional, organism-based
Outline: (§2)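 VZV Ellen strain was used. Antiviral effect was scored as inhibition of viral DNA synthesis and expressed as EC50.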

[8] = system: Human alphaherpesvirus 3; experiment: The effective concentration to show 50% of activity was measured on varicella zoster virus(Ellen) cell culture; assay type: functional, organism-based; outline: as §2
[9] = The effective concentration to show 50% of activity was measured on herpes simplex virus-1 with strain KOS cell culture.; assay type: functional, cell-based, Human alphaherpesvirus 1; outline: as §1

SMILES | pEC50 [1] | pEC50 ([2]; Human alphaherpesvirus 3) | pEC50 [3] | ID50 [4] [µM] | ID50 [5] [µM] | pEC50 ([6]; human gammaherpesvirus 4) | pEC50 [7] | pEC50 [2] | pEC50 [6] | pEC50 [8] | pEC50 [9]
O=c1[nH]c(=O)n([C@H]2O[C@@H](CO)[C@H](O)[C@H]2F)cc1/C=C/Br | < 4.30 | < 4.30 | < 4.30 | > 100 | – | – | – | – | – | – | –
O=c1[nH]c(=O)n([C@H]2O[C@@H](CO)[C@H](O)[C@@H]2F)cc1/C=C/Br | < 4.30 | < 4.30 | < 4.30 | > 100 | – | – | – | – | – | – | –
O=c1[nH]c(=O)n([C@H]2CO[C@H](CO)O2)cc1/C=C/Cl | < 4.30 | < 4.52 | < 4.30 | > 100 | > 25 | < 4.30 | – | – | – | – | –
O=c1[nH]c(=O)n([C@@H]2CO[C@H](CO)O2)cc1/C=C/Br | 4.44 | 7.15 | < 4.30 | > 100 | > 200 | 6.23 | – | – | – | – | –
O=c1[nH]c(=O)n(C2CS[C@@H](CO)O2)cc1/C=C/Br (stereo partly drawn) | < 4.30 | – | < 4.30 | > 100 | – | – | – | – | – | – | –
O=c1[nH]c(=O)n([C@@H]2CO[C@@H](CO)O2)cc1/C=C/Br | < 4.30 | < 4.52 | < 4.30 | > 100 | – | < 4.30 | – | – | – | – | –
O=c1[nH]c(=O)n([C@@H]2CO[C@H](CO)O2)cc1/C=C/Cl | 4.74 | 6.82 | < 4.30 | > 100 | > 200 | 6.31 | – | – | – | – | –
O=c1[nH]c(=O)n([C@H]2CO[C@H](CO)O2)cc1/C=C/Br | < 4.30 | < 4.52 | < 4.30 | > 100 | > 25 | < 4.30 | – | – | – | – | –
O=c1[nH]c(=O)n([C@@H]2CO[C@H](CO)O2)cc1I | – | – | – | > 100 | > 200 | 7.48 | 4.77 | – | – | – | –
O=c1[nH]c(=O)n(C2CO[C@@H](CO)O2)cc1/C=C/Br (stereo partly drawn) | < 4.30 | 4.59 | < 4.30 | > 100 | – | < 4.30 | – | – | – | – | –
O=c1[nH]c(=O)n([C@@H]2CO[C@H](CO)O2)cc1/C=C/I | 4.48 | 7.46 | < 4.30 | > 100 | > 200 | 5.41 | – | – | – | – | –
O=c1[nH]c(=O)n([C@H]2CO[C@H](CO)O2)cc1/C=C/I | < 4.30 | < 4.52 | < 4.30 | > 100 | > 25 | < 4.30 | – | – | – | – | –
O=c1[nH]c(=O)n([C@@H]2CO[C@H](CO)O2)cc1Br | – | < 4.52 | – | > 100 | > 200 | 6.72 | – | – | – | – | –
O=c1[nH]c(=O)n([C@H]2O[C@@H](CO)[C@H](O)[C@H]2O)cc1/C=C/Br (stereo in doubt) | – | – | – | – | > 200 | – | – | 9.00 | 4.33 | – | –
O=c1[nH]c(=O)n([C@H]2O[C@@H](CO)[C@H](O)[C@H]2O)cc1/C=C/Br (stereo in doubt; 4) | < 4.30 | – | < 4.30 | > 100 | – | < 4.30 | – | < 4.30 | – | – | –
Nc1nc2c(ncn2COCCO)c(=O)[nH]1 [ACYCLOVIR] | 4.87 | – | – | > 100 | > 200 | 4.71 | – | – | – | – | –
O=c1[nH]c(=O)n([C@H]2C[C@H](O)[C@@H](CO)O2)cc1/C=C/Br [BRIVUDINE] | < 4.30 | 7.30 | < 4.30 | > 100 | > 100 | < 4.30 | – | – | – | < 4.30 | –
Nc1nc(O)c2ncn(CCC(CO)CO)c2n1 [PENCICLOVIR] | – | – | – | > 100 | > 200 | – | 6.85 | – | – | – | 4.74
